CHRM5 PAM: human M5 muscarinic receptor positive allosteric modulators, primary screen, CHO-K1 cells, Fluo-8 calcium fluorescence | activation, % at 3 µM | Muscarinic acetylcholine receptor M5 (Homo sapiens), P08912 | 360,000 compounds, 0.3% hits | CHO-K1 hM5, ACh EC20 PAM; 0% = ACh EC20, 100% = ACh EC100;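 active = activation above the run cutoff, the mean activation of all test compounds plus 3 SD, cut at about 18% in these data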
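system = human M5 receptor in CHO-K1 cells | compound = one concentration, 3 µM final (nominal) | schedule = Post-acetylcholine fluorescence recording 140 s | signal = Fluo-8 calcium dye fluorescence, kinetic read | benchmarks = low control EC20 acetylcholine (0%), high control EC100 acetylcholine (100%) | repeats = singlicate, one well per test compound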
CHRM4 antagonist: human M4 muscarinic receptor antagonists, primary screen, CHO cells, Fluo-8 calcium fluorescence; Muscarinic acetylcholine receptor M4 (Homo sapiens), P08173; CHO-hM4 cells, ACh EC80; inhibition, % at 3 µM; 360,000 compounds, 0.73% hits; AID 624125, 2012;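 active = inhibition above its plate's cutoff, the mean inhibition of sample wells plus 3 SD, cut at about 27% in these data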;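 also: 0% = acetylcholine EC80 with DMSO and 100% = DMSO without agonist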
Target sequence (P08173 whole entry, looked up): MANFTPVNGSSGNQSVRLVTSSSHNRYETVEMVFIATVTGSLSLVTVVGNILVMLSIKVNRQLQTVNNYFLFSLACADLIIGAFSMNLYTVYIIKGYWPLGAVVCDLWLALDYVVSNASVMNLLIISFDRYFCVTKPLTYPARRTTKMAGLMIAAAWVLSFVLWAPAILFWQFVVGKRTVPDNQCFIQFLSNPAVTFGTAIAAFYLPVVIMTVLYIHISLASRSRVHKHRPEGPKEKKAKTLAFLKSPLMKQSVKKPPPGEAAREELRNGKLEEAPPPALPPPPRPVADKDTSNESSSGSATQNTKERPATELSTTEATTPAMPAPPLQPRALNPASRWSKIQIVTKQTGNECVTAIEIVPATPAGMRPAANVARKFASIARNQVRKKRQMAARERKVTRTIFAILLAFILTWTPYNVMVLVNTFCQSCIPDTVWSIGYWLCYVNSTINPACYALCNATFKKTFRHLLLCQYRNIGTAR
CHRM4 agonist: human M4 muscarinic receptor agonists, primary screen, CHO-K1 cells, Fluo-8 calcium fluorescence | activation, % at 3 µM | CHO-K1 hM4/Gqi5; vehicle 0%, full acetylcholine response 100% | 360,000 compounds, 0.14% hits | Muscarinic acetylcholine receptor M4 (Homo sapiens), P08173;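 active = activation above the run mean over all test wells plus 3 SD, cut at about 32% in these data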;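 also: peak over basal fluorescence ratio per well then scaled between controls; 0% = DMSO wells and 100% = acetylcholine at EC100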
M5 antag: human M5 muscarinic receptor antagonists, primary screen, CHO cells, Fluo-8 calcium fluorescence; AID 624040, 2012; Muscarinic acetylcholine receptor M5 (Homo sapiens), P08912; CHO-hM5 cells, ACh EC80; 360,000 compounds, 0.59% hits; inhibition, % at 3 µM;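 active = inhibition above a per-plate cutoff, the mean of that plate's test compounds plus 3 SD, cut at about 27% in these data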;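 also: 0% = acetylcholine EC80 with DMSO and 100% = DMSO without agonist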
CHRM5 agonist: human M5 muscarinic receptor agonists, primary screen, CHO-K1 cells, Fluo-8 calcium fluorescence; CHO-K1 hM5 cells; 0% DMSO wells, 100% maximal acetylcholine response; activation, % at 3 µM; 360,000 compounds, 0.19% hits; AID 624037, 2012; Muscarinic acetylcholine receptor M5 (Homo sapiens), P08912;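 active = activation above the run's mean over test compounds plus 3 SD, cut at about 23% in these data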;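 also: signal is peak over basal fluorescence ratio across the kinetic read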
M4 PAM: human M4 muscarinic receptor positive allosteric modulators, primary screen, CHO-K1 cells, Fluo-8 calcium fluorescence | Muscarinic acetylcholine receptor M4 (Homo sapiens), P08173 | CHO-K1 hM4/Gqi5, ACh EC20; 0% = ACh EC20, 100% = maximal ACh | activation, % at 3 µM | 360,000 compounds, 0.4% hits | AID 624126, 2012;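 active = activation above its plate's cutoff, the mean activation of sample wells plus 3 SD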
Active calls of the source: *. Shown are actives, neighbours in structure and some others; about 1.9% of the full set was active somewhere.

SMILES	CHRM5 PAM	CHRM4 antagonist	CHRM4 agonist	M5 antag	CHRM5 agonist	M4 PAM
O=C1c2cccc3c(N4CCCCC4)ccc(c23)C(=O)N1c1ccccc1O	-19.8	34.7*	39.2*	34.5*	27.8*	-17.1
COc1cc(-c2nc(Cc3c(F)cccc3Cl)no2)cc(OC)c1OC	-4.0	15.6	0.6	5.8	-2.5	-15.2
Cc1ccc(NS(=O)(=O)c2ccc(-n3cccn3)cc2)cc1F	-5.5	7.1	11.9	13.5	5.0	-3.5
C=CCn1c(SCC(=O)NCC(c2ccccc2)N(C)C)nc2sc3c(c2c1=O)CCC3 (stereo not drawn)	5.4	-10.2	2.5	-7.4	-5.5	7.8
O=C1NC[C@@H](CCCCN2C[C@H](Cc3ccc(O)cc3)N(CCc3ccc(O)cc3)C(=O)C2=O)N(Cc2ccccc2)C1=O	3.2	6.3	3.7	-3.4	1.6	8.2
CCOC(=O)c1c(NC(=O)CSc2nnc(-c3ccco3)o2)sc(C)c1C	-0.4	0.5	0.9	2.5	-2.2	36.5*
CN1CCN(C2=Cc3cc(Cl)ccc3Sc3cc(F)ccc32)CC1	-28.8	49.5*	8.8	44.5*	-9.9	-15.1
Cc1ccc(C(=O)Nc2nc(-c3cc(Cl)sc3Cl)cs2)cc1	-0.9	-3.1	0.7	-4.3	-1.9	7.0
COc1ccc(-c2cn(CCC(=O)O)c(-c3ccncc3)n2)cc1	2.2	-0.9	-0.4	9.5	2.6	6.6
CC(=O)Nc1ccc(Nc2c3c4c(cccc4n(C)c2=O)C(=O)c2ccccc2-3)cc1	-8.0	4.9	7.7	3.4	1.7	-8.7
Cc1ccc(NC(=O)[C@H](C)NC(=O)C2CCN(C(=O)[C@@H](NC(=O)OC(C)(C)C)C(C)C)CC2)cc1	0.0	-1.4	-1.2	-2.2	-5.0	17.3*
Nc1nc2ccc(C(=O)N3CCCCC3)cc2s1	1.8	0.4	1.3	4.5	-2.5	6.5
Cc1nn(-c2ccccc2)c(C)c1NC(=O)COc1ccc(F)cc1Cl	-3.7	-0.5	7.8	0.0	3.5	0.0
O=C(C1CCN(S(=O)(=O)c2ccc(Cl)cc2)CC1)N1CCN(c2ccccn2)CC1	-5.4	-8.7	6.6	-4.7	-2.4	-4.2
Cc1ccc(C(=O)N2CCN(c3ccc([N+](=O)[O-])c(NCc4ccco4)c3)CC2)cc1	-1.4	-17.1	-1.6	-10.4	-10.7	31.2*
CC(C)n1c(C(F)(F)F)nc2cc(C(=O)N3CCCCC3)ccc21	-0.1	30.0*	1.4	10.6	1.4	-1.7
O=C(CC[C@H]1O[C@@H](n2cnc3c(NC(=O)c4ccccc4)ncnc32)[C@H](O)[C@@H]1O)NCC1CCCO1 (stereo partly drawn)	1.5	-22.1	1.9	-3.6	2.6	19.7*
COC(=O)C1=C(N)OC2=C(C(=O)CC(C)(C)C2)C1c1cccs1 (stereo not drawn)	4.4	-6.9	1.2	-1.2	-2.5	20.0*
CN(C)c1ccc(C2N3CC4(C)CN2CC(C)(C3)C4O)cc1 (stereo not drawn)	0.7	-28.6	1.2	-9.7	-0.6	11.5
S=C(Nc1ccc(Cl)c(Cl)c1)NC1CCCCC1	-22.7	14.8	17.7	28.8*	2.7	-10.1
Nc1ncnc2c1ncn2[C@@H]1O[C@H](COP(=O)(O)OP(=O)(O)OP(=O)(O)O)[C@@H](O)[C@H]1O	-6.0	-12.2	95.6*	-0.9	46.4*	10.1
CC1CCN(CCCCOc2ccc(C(=O)c3ccccc3)cc2)CC1	-12.2	42.2*	3.3	3.0	-11.0	-17.0
C/C(=N\Nc1nc2ccccc2s1)c1cccs1	2.5	-6.2	-0.7	-3.5	-1.3	-0.5
Cc1ccc2c(c1)N(S(=O)(=O)c1ccc(F)cc1)C(C(C)(C)C)CO2 (stereo not drawn)	-10.3	21.2	-2.4	-4.8	-4.9	-13.6
COc1ccc(NC(=O)C2CCC(C)(C(=O)O)C2(C)C)cc1 (stereo not drawn)	-1.0	27.6*	0.5	-9.2	-1.5	1.8
SMILES	CHRM5 PAM	CHRM4 antagonist	CHRM4 agonist	M5 antag	CHRM5 agonist	M4 PAM
CC(=O)c1ccc(N2CCN(C(=O)C3(S(=O)(=O)c4ccc(Cl)cc4)CC3)CC2)cc1	-7.0	0.2	7.3	-3.9	3.1	-5.2
O=C(NCCC1=CCCCC1)C(=O)NCc1ccncc1	0.6	-12.0	1.7	-12.6	-11.1	21.4*
CC1CCc2cc(F)ccc2N1C(=O)CSc1nnc(-c2cccs2)n1C (stereo not drawn)	1.7	1.6	1.4	-0.4	-4.9	4.8
CCCN(CC#CC(O)(c1ccccc1)c1cccnc1)CCC (stereo not drawn)	-9.9	4.9	0.1	-3.6	-10.7	-5.5
O=C1C=CC(=O)N1c1ccccc1N1C(=O)C=CC1=O	-2.5	-1.2	2.8	0.5	5.0	3.7
CCCN(CC1CC1)C(=O)COC(=O)c1oc2ccc(OCC)cc2c1C	-13.1	-7.7	5.7	5.8	-0.9	6.0
CCN1CCCC1CNC(=O)c1ccc(Sc2ccccc2Cl)c([N+](=O)[O-])c1 (stereo not drawn)	-28.7	96.9*	3.6	7.4	-13.6	-25.6
COC(=O)CNC(=O)CNC(=O)Nc1ccccc1	8.7	6.5	-0.6	2.4	-3.0	2.5
CCOC(=O)Nc1ccc2c(c1)N(C(=O)N1CCN(C)CC1)c1ccccc1S2	-18.2	6.4	5.5	59.5*	-6.5	-22.4
CCOc1ccc(NC(=O)Cn2nnc(-c3ccc(C(N)=O)cc3)n2)cc1S(=O)(=O)N1CCCC1	-5.7	6.3	0.8	10.1	1.6	0.7
CCc1noc(N)c1C(=O)Nc1ccc(F)c(Cl)c1	21.8*	-1.3	0.8	-9.7	-5.1	2.8
O=C(CCc1ccccc1)NC(NC(=S)Nc1cccc(Cl)c1)C(Cl)(Cl)Cl (stereo not drawn)	-14.1	6.6	12.3	34.2*	5.8	-8.2
CCOC(=O)c1c(NC(=O)c2ccco2)sc2c1CCCCC2	-0.8	-1.2	-1.6	9.0	1.4	4.0
O=C(Cc1ccsc1)Nc1ccc(Cl)cc1Cl	0.9	1.3	-0.8	9.3	-5.4	11.8
O=S(=O)(CCc1nc2ccccc2[nH]1)c1ccc(Cl)cc1	1.1	-10.1	2.1	-13.7	0.7	22.9*
O=C(NCC(=O)N1CCCCCCC1)c1ccccc1Br	5.1	-2.4	0.9	-1.0	-4.3	3.7
Cc1ccccc1OCCC(=O)Nc1cc(S(=O)(=O)N2CCCCC2)ccc1N1CCN(C)CC1	-5.4	21.0	55.9*	7.4	12.9	-9.3
Cc1ccc(C2(C)NC(=O)N(CC(=O)N3CCc4ccccc43)C2=O)cc1 (stereo not drawn)	-13.1	-11.2	11.6	10.3	23.1	0.2
COc1ccc(C(=O)c2sc(Nc3cccc(OC)c3)c(C(=O)Nc3cccc(C)c3C)c2N)cc1	7.3	21.3	18.8	2.9	10.2	-11.7
O=C(Nc1ccc(Cl)cc1)Nc1nnc(CSCc2ccccc2)s1	-0.3	3.6	2.6	2.5	-0.6	29.1*
